Where a name gives a salt, the structure may show the parent alone.
Assays:
fungi = settings: antifungal activity; cited from earlier work
In vitro cytotoxicity = type: cell-based; settings: African green monkey, Vero cells (African green monkey kidney fibroblast)
Method in brief: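 Vero (African green monkey kidney) cell growth assay. […] Test compounds went up to 25 μg/mL and the doxorubicin control up to 5 μg/mL. Values are means of three independent experiments.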

C. albicans SC5314 = assay: In vivo efficacy in mouse model of systemic candidiasis; settings: 5 and 25 mg/kg
[1] = test system: C. albicans, Candida glabrata, Candida krusei, Aspergillus fumigatus, and C. neoformans; assay: In vitro antifungal testing, range over all tested pathogens; type: cell-based; settings: range over the five fungal pathogens
Method in brief: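 Broth microdilution. MIC is the lowest concentration with no detectable growth. For MFC, 5 μL from each clear well was moved to agar and incubated at 35°C: 48 h for Candida spp. and A. fumigatus, 72 h for C. neoformans. […] Values are means of three independent experiments (two for one analogue).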

C. albicans ATCC 90028 = assay: In vitro antifungal testing; type: cell-based, Candida albicans; settings: from MIC/MFC
[2] = patients with leishmania; cited from earlier work

Structure (SMILES) | IC50 (In vitro cytotoxicity) | other results
CCCCCCCC/C=C\CCCCCCCCCCCCOP(=O)([O-])OCC[N+](C)(C)C [erucylphosphocholine] |  | fold less potent than miltefosine (fungi): 8 fold
CCCCCCCCCCCCCCCCOP(=O)([O-])OCC[N+](C)(C)Cc1ccc(Br)cc1 [Compound 3g] | > 25 µg/mL | 
CCCCCCCCCCCCCCCCOP(=O)([O-])OCC[N+](C)(C)Cc1ccccc1 [Compound 3a, N-benzyl-N,N-dimethyl-2-{[(hexadecyloxy)hydroxyphosphinyl]oxy}ethanaminium inner salt] | > 25 µg/mL | Survival rate of mice vs PBS control, oral administration (C. albicans SC5314): did not enhance the survival rate; MFCs, range against all tested pathogens [1]: 2.5 to 15.0 µg/mL; MICs, range against all tested pathogens [1]: 2.5 to 5.0 µg/mL; fold less potent than amphotericin B (C. albicans ATCC 90028): 2- to 3 fold
CCCCCCCCCCCCCCCCCCOP(=O)([O-])OCC[N+](C)(C)Cc1ccccc1 [Compound 3c] | > 25 µg/mL | 
COc1cccc2c1C(=O)c1c(O)c3c(c(O)c1C2=O)C[C@@](O)(C(=O)CO)C[C@@H]3O[C@H]1C[C@H](N)[C@H](O)[C@H](C)O1 [Doxorubicin, reference compound] | > 5 µg/mL | 
CCCCCCCCCCCCCCCCOP(=O)([O-])OCC[N+](C)(C)Cc1ccc(Cl)cc1 [Compound 3f] | > 25 µg/mL | 
CCCCCCCCCCCCCCCCOP(=O)([O-])OCC[N+](C)(C)Cc1ccc([N+](=O)[O-])cc1 [Compound 3d, N,N-dimethyl-N-(4-nitrobenzyl)-2-{[(hexadecyloxy)hydroxyphosphinyl]oxy}ethanaminium inner salt] | > 25 µg/mL | MICs, range against all tested pathogens [1]: 2.5 to 5.0 µg/mL; fold less potent than amphotericin B (C. albicans ATCC 90028): 2- to 3 fold
CCCCCCCCCCCCCCCCOP(=O)([O-])OCC[N+](C)(C)Cc1ccc(OC)cc1 [Compound 3e, N-(4-methoxybenzyl)-N,N-dimethyl-2-{[(hexadecyloxy)hydroxyphosphinyl]oxy}ethanaminium inner salt] | > 25 µg/mL | MICs, range against all tested pathogens [1]: 2.5 to 5.0 µg/mL
CCCCCCCCCCCCCCCCOP(=O)([O-])OCC[N+](C)(C)C/C=C/c1ccccc1 [Compound 3h] | > 25 µg/mL | 
C=CC[N+](C)(C)CCOP(=O)([O-])OCCCCCCCCCCCCCCCC [Compound 3i] | > 25 µg/mL | 
CCCCCCCCCCCCCCOP(=O)([O-])OCC[N+](C)(C)Cc1ccccc1 [Compound 3b] | > 25 µg/mL | 
CCCCCCCCCCCCCCCCOP(=O)([O-])OCC[N+](C)(C)C [Miltefosine, hexadecylphosphocholine] | > 25 µg/mL | half-life, first elimination [2]: 7 days; half-life, terminal elimination [2]: 31 days
